In brackets after ≈: the same amount, converted by molar mass.
Experiments:
Human alphaherpesvirus 1 [1] = assay: Antiviral activity against thymidine kinase deficient and acyclovir resistant HSV1 KOS in human HEL cells assessed as reduction of virus-induced cytopathogenicity; type: functional; conditions: Human alphaherpesvirus 1, KOS
Summary of the method: (§1)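 Confluent cell monolayers (E6SM, HEL, HeLa or Vero, per line) inoculated with 100 CCID50 virus; 1 h adsorption, residual virus removed, then incubated with compound at 400, 200, 100 … µg/ml. Cytopathicity scored once complete in untreated virus controls; MIC = concentration inhibiting virus-induced cytopathicity.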

Human alphaherpesvirus 1 [2] = assay: Antiviral activity against HSV1 KOS in human E6SM cells assessed as reduction of virus-induced cytopathogenicity; type: functional; conditions: Human alphaherpesvirus 1, KOS; summary of the method: as §1
[3] = system: Human immunodeficiency virus 1; assay: Antiviral activity against HIV1 3B in human MT4 cells assessed as protection against virus-induced cytopathogenicity by MTT assay; type: functional, organism-based; parameters: Activity: concentration or dose not given beside the values; conditions: for IC50: Human immunodeficiency virus 1, 3B, MT4
Summary of the method: (§2)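 MT-4 cells at 6 × 10⁵ cells/ml infected with HIV-1 IIIB or HIV-2 ROD at 100–300 CCID50; compounds in serial five-fold dilutions, triplicate mock- and virus-infected wells. MTT viability read at 540 and 690 nm after 5 days, median OD of three wells; EC50 = 50% protection from viral cytopathic effect.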

Human alphaherpesvirus 1 [4] = assay: Antiviral activity against HSV1 KOS in human HEL cells assessed as reduction of virus-induced cytopathogenicity; type: functional; conditions: Human alphaherpesvirus 1, KOS; summary of the method: as §1
Sindbis virus = assay: Antiviral activity against Sindbis virus in african green monkey Vero cells assessed as reduction of virus-induced cytopathogenicity; type: functional; summary of the method: as §1
Coxsackievirus B4 [5] = assay: Antiviral activity against Coxsackie virus B4 in human HeLa cells assessed as inhibition of virus-induced cytopathogenicity; type: functional; conditions: Enterovirus B; summary of the method: as §1
[6] = Cytotoxicity against human E6SM cells; type: cell-based; conditions: E6SM cells
Summary of the method: (§3)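 Uninfected cell cultures exposed to test compounds alongside antiviral assays; minimum cytotoxic concentration (MCC) = concentration causing a microscopically detectable alteration of cell morphology.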

[7] = system: Vesicular stomatitis virus; assay: Antiviral activity against in Vesicular stomatitis virus in human HEL cells assessed as reduction of virus-induced cytopathogenicity; type: functional; summary of the method: as §1
[8] = Cytotoxicity against human MT4 cells by MTT assay; type: cell-based
Summary of the method: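 Mock-infected MT-4 cells (6 × 10⁵ cells/ml) with serial five-fold compound dilutions in triplicate; MTT reduction read at 540 and 690 nm after 5 days, median OD of three wells; CC50 = concentration reducing OD540 of mock-infected control by 50%.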

[9] = Cytotoxicity against human HEL cells assessed as alteration of cell morphology; type: cell-based; summary of the method: as §3
Human alphaherpesvirus 2 [10] = assay: Antiviral activity against HSV2 G in human E6SM cells assessed as reduction of virus-induced cytopathogenicity; type: functional; conditions: Human alphaherpesvirus 2, G; summary of the method: as §1
Human alphaherpesvirus 1 [11] = assay: Antiviral activity against thymidine kinase deficient and acyclovir resistant HSV1 KOS in human E6SM cells assessed as reduction of virus-induced cytopathogenicity; type: functional; conditions: Human alphaherpesvirus 1, KOS; summary of the method: as §1
[12] = system: Vesicular stomatitis virus; assay: Antiviral activity against vesicular stomatitis virus in human HeLa cells assessed as inhibition of virus-induced cytopathogenicity; type: functional; summary of the method: as §1
Coxsackievirus B4 [13] = assay: Antiviral activity against Coxsackie virus B4 in african green monkey Vero cells assessed as reduction of virus-induced cytopathogenicity; type: functional; conditions: Enterovirus B; summary of the method: as §1
[14] = system: Human immunodeficiency virus 2; assay: Antiviral activity against HIV2 ROD in human MT4 cells assessed as protection against virus-induced cytopathogenicity by MTT assay; type: functional, organism-based; parameters: Activity: concentration or dose not given beside the values; conditions: for IC50: Human immunodeficiency virus 2, ROD, MT4; summary of the method: as §2
Punta Toro virus = assay: Antiviral activity against Punta Toro virus in african green monkey Vero cells assessed as reduction of virus-induced cytopathogenicity; type: functional; summary of the method: as §1
[15] = Cytotoxicity against human HeLa cells; type: cell-based; summary of the method: as §3
Vero = assay: Cytotoxicity against african green monkey Vero cells; type: cell-based; conditions: chlorocebus sabaeus; summary of the method: as §3
[16] = system: Vesicular stomatitis virus; assay: Antiviral activity against in Vesicular stomatitis virus in human E6SM cells assessed as reduction of virus-induced cytopathogenicity; type: functional; summary of the method: as §1
Human respirovirus 3 = assay: Antiviral activity against Parainfluenza 3 virus in african green monkey Vero cells assessed as reduction of virus-induced cytopathogenicity; type: functional; summary of the method: as §1
Human alphaherpesvirus 2 [17] = assay: Antiviral activity against HSV2 G in human HEL cells assessed as reduction of virus-induced cytopathogenicity; type: functional; conditions: Human alphaherpesvirus 2, G; summary of the method: as §1
[18] = system: Respiratory syncytial virus; assay: Antiviral activity against respiratory syncytial virus in human HeLa cells assessed as inhibition of virus-induced cytopathogenicity; type: functional; summary of the method: as §1
[19] = system: Mammalian orthoreovirus 1; assay: Antiviral activity against Reo virus 1 in african green monkey Vero cells assessed as reduction of virus-induced cytopathogenicity; type: functional; summary of the method: as §1

Compound | MIC (Human alphaherpesvirus 1 [1]) [µg/mL] | MIC (Human alphaherpesvirus 1 [2]) [µg/mL] | MIC (Human alphaherpesvirus 1 [4]) [µg/mL] | MIC (Sindbis virus) [µg/mL] | MIC (Coxsackievirus B4 [5]) [µg/mL] | MCC [6] [µg/mL] | MIC [7] [µg/mL] | MCC [9] [µg/mL] | MIC (Human alphaherpesvirus 2 [10]) [µg/mL] | MIC (Human alphaherpesvirus 1 [11]) [µg/mL] | MIC [12] [µg/mL] | MIC (Coxsackievirus B4 [13]) [µg/mL] | MIC (Punta Toro virus) [µg/mL] | MCC [15] [µg/mL] | Activity (Vero) | MIC [16] [µg/mL] | MIC (Human respirovirus 3) [µg/mL] | MIC (Human alphaherpesvirus 2 [17]) [µg/mL] | MIC [18] [µg/mL] | MIC [19] [µg/mL] | further results
C=CCNC(=S)Nc1ccc(-c2n[nH]c(=S)n2CCc2ccccc2)cc1 | > 80 | > 80 | > 80 | > 80 | > 80 | 400 | > 80 | 400 | > 80 | > 80 | > 80 | > 80 | > 80 | 400 | >= 80 ug ml-1 | > 80 | > 80 | > 80 | > 80 | > 80 | Activity [3]: 9%; IC50 [3]: > 13 µg/mL; CC50 [8]: 13 µg/mL (≈ 32.9 µM); Activity [14]: 0%; IC50 [14]: > 13 µg/mL
Nc1ncnc2c1ncn2C[C@H](O)CO [(S)-DHPA] |  |  |  | > 400 | > 400 |  |  |  |  |  | > 400 | > 400 | > 400 | > 400 | > 400 µg/mL |  | > 400 |  | > 400 | > 400 | 
C=CCNC(=S)Nc1ccc(-c2n[nH]c(=S)n2CC)cc1 | 240 (≈ 751 µM) | 240 (≈ 751 µM) | 240 (≈ 751 µM) | > 80 | > 80 | 400 | > 80 | 400 | 240 (≈ 751 µM) | 240 (≈ 751 µM) | > 80 | > 80 | 80 (≈ 250 µM) | 400 | >= 80 ug ml-1 | > 80 | > 80 | 240 (≈ 751 µM) | > 80 | > 80 | Activity [3]: 8.5%; IC50 [3]: > 57 µg/mL; CC50 [8]: 57 µg/mL (≈ 178 µM); Activity [14]: 0%; IC50 [14]: > 57 µg/mL
CNC(=S)Nc1ccc(-c2n[nH]c(=S)n2C)cc1 | > 80 | 240 (≈ 859 µM) | 240 (≈ 859 µM) | > 80 | > 80 | 400 | > 80 | 400 | 240 (≈ 859 µM) | > 80 | > 80 | > 80 | > 80 | 400 | 400 µg/mL | > 80 | > 80 | 240 (≈ 859 µM) | > 80 | > 80 | Activity [3]: 1%; IC50 [3]: > 80.3 µg/mL; CC50 [8]: 80.3 µg/mL (≈ 287 µM); Activity [14]: 0%; IC50 [14]: > 80.3 µg/mL
CNC(=S)Nc1ccc(-c2nnc(SCc3ccccc3)n2C)cc1 | > 16 | > 16 | > 16 | > 16 | > 16 | ≥ 16 | > 16 | ≥ 16 | > 16 | > 16 | > 16 | > 16 | > 16 | 80 | 80 µg/mL | > 16 | > 16 | > 16 | > 16 | > 16 | Activity [3]: 2.5%; IC50 [3]: > 75.4 µg/mL; CC50 [8]: 75.4 µg/mL (≈ 204 µM); Activity [14]: 6%; IC50 [14]: > 75.4 µg/mL
NC(=O)c1ncn([C@@H]2O[C@H](CO)[C@@H](O)[C@H]2O)n1 [RIBAVIRIN] | 48 (≈ 197 µM) | 9.6 (≈ 39.3 µM) | 9.6 (≈ 39.3 µM) | 240 (≈ 983 µM) | 240 (≈ 983 µM) | > 400 | 240 (≈ 983 µM) | > 400 | 48 (≈ 197 µM) | 48 (≈ 197 µM) | 48 (≈ 197 µM) | > 400 | 48 (≈ 197 µM) | > 400 | > 400 µg/mL | 240 (≈ 983 µM) | 48 (≈ 197 µM) | 48 (≈ 197 µM) | 9.6 (≈ 39.3 µM) | 48 (≈ 197 µM) | 
